Laboratory results: ChEMBL document CHEMBL1121484, “Thrombin inhibitors. 2. Amide derivatives of N alpha-substituted L-arginine” (J Med Chem, 1980)

Molecular target: Prothrombin (Bos taurus) (UniProt P00735)
Test: Percentage of rate of hydrolysis in 4 hr incubation by thrombin
Assay type: functional
Settings: not given
In short: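 Test compounds at 1 mM in 0.1 M Tris-HCl, pH 8.0, were incubated with thrombin (100 units in a 1.0 mL reaction) at 37 °C for 4 h. Hydrolysis rate was followed titrimetrically with a pH-stat and automatic burette at 37 °C and pH 8.0.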

Row | Structure (SMILES) | Hydrolysis [%]
1 | COCCNC(=O)C(CCCN=C(N)N)NS(=O)(=O)c1cccc2c(N(C)C)cccc12 (stereo not drawn) | 0
2 | CCC1CCN(C(=O)C(CCCN=C(N)N)NS(=O)(=O)c2cccc3c(N(C)C)cccc23)CC1 (stereo not drawn) | 0
3 | CCCCN(C)C(=O)C(CCCN=C(N)N)NS(=O)(=O)c1cccc2c(N(C)C)cccc12 (stereo not drawn) | 0

Continued, values first:

Row | Hydrolysis [%] | Structure (SMILES)
4 | 0 | CN(C)c1cccc2c(S(=O)(=O)NC(CCCN=C(N)N)C(=O)N3CCCCC3)cccc12 (stereo not drawn)
5 | 0 | CCCCNC(=O)C(CCCN=C(N)N)NS(=O)(=O)c1cccc2c(N(C)C)cccc12 (stereo not drawn)

Molecular target: Prothrombin (Bos taurus, UniProt P00735)
Test: Bovine thrombin concentration at which clotting time was prolonged 2x over the control.
Assay type: functional
Settings: read-out: I50
In short: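 Clotting assay at 25 °C. The read-out was the time from thrombin addition to clot formation.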

Row | Structure (SMILES) | IC50 [µM]
6 | C=CCNC(=O)C(CCCN=C(N)N)NS(=O)(=O)c1cccc2c(N(C)C)cccc12 (stereo not drawn) | 10
7 | CCCNC(=O)C(CCCN=C(N)N)NS(=O)(=O)c1cccc2c(N(C)C)cccc12 (stereo not drawn) | 15
8 | N=C(N)NCCCC(NS(=O)(=O)c1cccc2ccccc12)C(=O)N1CCOCC1 (stereo not drawn) | 20
9 | CCCCN(C)C(=O)C(CCCN=C(N)N)NS(=O)(=O)c1cccc2ccccc12 (stereo not drawn) | 50
10 | CCC1CCN(C(=O)C(CCCN=C(N)N)NS(=O)(=O)c2cccc3c(C(=O)O)cccc23)CC1 (stereo not drawn) | 1000
11 | CN(C)c1cccc2c(S(=O)(=O)NC(CCCNC(=N)N)C(=O)NC3CCCCC3)cccc12 (stereo not drawn) | 500
12 | CC(=O)N1CCN(C(=O)C(CCCN=C(N)N)NS(=O)(=O)c2cccc3c(N(C)C)cccc23)CC1 (stereo not drawn) | 3.5
13 | CCN(CC)C(=O)C(CCCN=C(N)N)NS(=O)(=O)c1cccc2c(N(C)C)cccc12 (stereo not drawn) | 55
14 | COCCNC(=O)C(CCCNC(=N)N)NS(=O)(=O)c1cccc2c(N(C)C)cccc12 (stereo not drawn) | 4
15 | CCCCNC(=O)C(CCCNC(=N)N)NS(=O)(=O)c1cccc2ccccc12 (stereo not drawn) | 50

Continued, values first:

Row | IC50 [µM] | Structure (SMILES)
16 | 1 | CN(C)c1cccc2c(S(=O)(=O)NC(CCCN=C(N)N)C(=O)N3CCCCC3)cccc12 (stereo not drawn)
17 | 2.1 | CCCCNC(=O)C(CCCN=C(N)N)NS(=O)(=O)c1cccc2c(N(C)C)cccc12 (stereo not drawn)
18 | 2 | CCCCN(C)C(=O)C(CCCNC(=N)N)NS(=O)(=O)c1cccc2c(N(C)C)cccc12 (stereo not drawn)
19 | 0.15 | COc1cc2ccc(S(=O)(=O)NC(CCCN=C(N)N)C(=O)N3CCC(C)CC3)cc2cc1OC (stereo not drawn)
20 | 0.3 | CCC1CCN(C(=O)C(CCCN=C(N)N)NS(=O)(=O)c2ccc3cc(N(C)C)ccc3c2)CC1 (stereo not drawn)
21 | 0.15 | CCC1CCN(C(=O)C(CCCN=C(N)N)NS(=O)(=O)c2ccc3cc(OC)c(OC)cc3c2)CC1 (stereo not drawn)
22 | 0.9 | CN(C)c1cccc2c(S(=O)(=O)NC(CCCNC(=N)N)C(=O)N3CCCCCC3)cccc12 (stereo not drawn)
23 | 0.5 | CCCOc1cccc2c(S(=O)(=O)NC(CCCNC(=N)N)C(=O)N3CCC(CC)CC3)cccc12 (stereo not drawn)
